Only some compounds are listed: those with a hit (about 4.3% of all), similar ones and a draw of the others.
RBBP9 inhibitor – inhibitors of human serine hydrolase RBBP9. O75884. recombinant RBBP9, FP-Rh probe fluorescence polarization. inhibition, % at 7.94 µM. 0.2% of 220,000 active. AID 1515;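 active means inhibition above the campaign mean of all tested compounds plus 3 SD, cut at about 14% in these data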
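Assay system: recombinant human RBBP9; Reagent: Serine-hydrolase probe FP-Rh, 375 nM pre-mixing; Doses: 7.94 µM single dose, 0.794% DMSO; Incubation: 30 min then 45 min, 25 °C; Detection: fluorescence polarization (mP), excitation 525 nm, emission 598 nm; Evaluation: percent inhibition from mP, scaled between DMSO and no-protein wells.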
Rin1 Abl inh – human Rin1-Abl interaction inhibition; inhibition, % at 7.35 µM; TR-FRET Rin1/Abl binding, biochemical; AID 588664; 0.4% of 360,000 active; P00519+Q13671; in the data active means inhibition above about 5%, passing the limit was not always enough
UBC13 inh – blocks human UBC13 polyubiquitin chain formation; AID 485273; TR-FRET; P61088; inhibition, % at 20 µM; 0.47% of 330,000 active; in the data active means inhibition above about 45%, passing the limit was not always enough
SUMO HTRF inh – blocks human SUMOylation mediated by UBC9. HTRF SUMOylation assay, SAE1/SAE2 + UBC9, in vitro. inhibition, % at 35 µM. P63279. 0.36% of 290,000 active; in the data active means inhibition above about 50%, passing the limit was not always enough
PREPL inh – inhibitors of human prolyl oligopeptidase-like enzyme PREPL. recombinant PREPL, fluorescence polarization activity-based probe. AID 2751. inhibition, % at 5.96 µM. 0.68% of 320,000 active. Q4J6C6; in the data active means inhibition above about 43%
Target sequence (Q4J6C6 whole entry, looked up): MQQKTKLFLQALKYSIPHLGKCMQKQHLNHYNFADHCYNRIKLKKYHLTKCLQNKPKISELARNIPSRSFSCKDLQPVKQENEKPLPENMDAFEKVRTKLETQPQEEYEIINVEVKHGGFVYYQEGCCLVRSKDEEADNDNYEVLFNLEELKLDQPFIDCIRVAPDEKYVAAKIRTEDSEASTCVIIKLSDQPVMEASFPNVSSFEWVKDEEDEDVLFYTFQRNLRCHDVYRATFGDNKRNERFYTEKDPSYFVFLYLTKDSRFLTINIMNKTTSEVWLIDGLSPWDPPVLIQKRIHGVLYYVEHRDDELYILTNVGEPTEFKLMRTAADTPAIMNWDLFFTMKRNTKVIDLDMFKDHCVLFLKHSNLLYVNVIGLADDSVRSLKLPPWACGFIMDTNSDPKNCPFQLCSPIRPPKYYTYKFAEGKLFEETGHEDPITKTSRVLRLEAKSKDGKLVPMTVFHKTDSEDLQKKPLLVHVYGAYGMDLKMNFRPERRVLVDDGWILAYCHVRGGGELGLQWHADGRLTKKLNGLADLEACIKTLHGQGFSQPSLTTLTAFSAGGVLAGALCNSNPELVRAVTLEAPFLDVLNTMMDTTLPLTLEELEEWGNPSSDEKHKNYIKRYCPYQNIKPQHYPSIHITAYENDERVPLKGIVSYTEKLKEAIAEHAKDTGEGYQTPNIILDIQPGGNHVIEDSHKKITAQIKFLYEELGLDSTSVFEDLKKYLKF
ALR H2O2 inh – inhibitors of human sulfhydryl oxidase ALR; P55789; purified ALR, DTT oxidation, H2O2 HRP-luminol luminescence; inhibition, % (no concentration beside the values); 3.8% of 290,000 active;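 active means mean replicate inhibition above about 79%, with every replicate also reaching it, limit read from the data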
Rin1 Abl conf – confirmation of inhibitors of human Rin1-Abl interaction. inhibition, % at 7.35 µM. TR-FRET Rin1-Abl binding, purified proteins. 49% of 1,300 active. shares compounds with Rin1 Abl inh
GFP quencher – GFP fluorescence interference artifact | AID 602125 | inhibitors/quenchers counterscreen | shares compounds with Rin1 Abl inh | 8.5% of 1,300 active | inhibition, % at 6.75 µM;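 further: ABL1-eGFP fusion protein alone without its partner RIN1-SBP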
GFP quench DR – GFP fluorescence interference dose response. shares compounds with Rin1 Abl inh. IC50, µM. 230 tested, under 10 active. GFP fluorescence interference/quenching counterscreen; call rule not given here;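 further: ABL1-eGFP fusion protein alone without its RIN1 binding partner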
A number is an active result; i = inactive; ? = inconclusive; nt = not tested or not shown. Unless noted, no stated cut-off is given here; in the data, active means inhibition above about 6.5%; inactive means the rest.

SMILES | RBBP9 inhibitor | Rin1 Abl inh | UBC13 inh | SUMO HTRF inh | PREPL inh | ALR H2O2 inh | Rin1 Abl conf | GFP quencher | others
CCSc1nnc(NC(=O)CSc2nc3c(c(=O)n2C)SC(C)C3)s1 (centres undefined) | i | 9.5 | i | i | i | i | i | i
O=S(=O)(NC1CCCCC1)c1ccc(N2CCOCC2)nc1 | i | i | ? | i | i | i | nt | nt
COc1cccc(C(=O)c2ncc(C(F)(F)F)cc2Cl)c1 | i | 13 | i | i | i | i | i | i
CC(C)(C)OC(=O)N1CCC(C(=O)Nc2ccc(C(=O)N3CCCCC3)cc2)CC1 | nt | 25 | nt | nt | nt | nt | 17 | i | GFP quench DR=i
CC(C)C(=O)N(Nc1nc2ccccc2s1)C(=O)C(C)C | i | i | i | i | i | i | nt | nt
CCOC(=O)c1ccc(NC(=S)NCCc2ccc(OC)c(OC)c2)cc1 | i | i | i | i | i | nt | nt | nt
CCCCOC(=O)c1ccc(NC(=O)CN2C(=O)NC3(CCCCCC3)C2=O)cc1 | nt | 12 | i | nt | i | i | 10 | i
NC(=O)c1ccccc1NC(=O)c1cc(S(=O)(=O)N2CCCCC2)ccc1N1CCOCC1 | nt | i | i | nt | i | nt | nt | nt
CCOC(=O)CCCCCC(=O)Nc1ccc2c(c1)C(=O)N([C@H](C)CO)C[C@@H](C)[C@@H](CN(C)C(=O)CCC(F)(F)F)OCCCC[C@H](C)O2 | nt | 51 | nt | nt | nt | nt | 55 | i | GFP quench DR=i
C=CCNC(=O)/C(C#N)=C/c1c(N2CCN(c3ccccc3)CC2)nc2c(C)cccn2c1=O | nt | i | i | i | i | i | nt | nt
NC(=S)NNC(=O)Nc1cccc(Cl)c1 | i | i | i | i | i | i | nt | nt
CCN(CC)c1ccc2cc(C(=O)NNC(=O)c3ccc(S(=O)(=O)N4CCCCC4)cc3)c(=O)oc2c1 | i | 4.7 | nt | i | i | i | i | i
O=C(Nc1ccc(C(=O)O)cc1)/C(=C\c1ccccc1)NC(=O)c1ccco1 | nt | 8.6 | i | i | i | nt | i | i
COc1ccc(CC(=O)NCCc2ccc(OC)c(OC)c2)cc1 | nt | i | i | i | i | i | nt | nt
CN(CC(=O)Nc1cccc(F)c1)C(=O)c1ccc(COc2ccccc2)o1 | nt | i | i | nt | i | nt | nt | nt
CC(C)CNC1=CC(=O)CC(c2ccco2)C1 (centres undefined) | i | 5.9 | i | i | i | i | i | i
O=C(COc1ccc(OCc2ccccc2)cc1)NN=C1CCCC1 | i | i | i | i | i | nt | nt | nt
COc1ccc(C(c2oc(CO)cc(=O)c2O)c2oc(CO)cc(=O)c2O)cc1 | i | 16 | i | i | i | i | 11 | i
CN(C)c1ncnc2c1ncn2[C@H]1CN(Cc2ccc(-c3ccccc3)cc2)C[C@@H](CO)O1 | nt | 20 | nt | nt | nt | nt | 15 | i
Cc1ccc(-c2nc(CSCC(=O)Nc3cc(C)on3)c(C)o2)cc1 | i | i | i | i | i | nt | nt | nt
O=C(Nc1nc(-c2cc(Cl)sc2Cl)cs1)c1ccc(Br)s1 | i | 6.0 | i | i | i | nt | i | i
Nc1nc(NC2CCCC2)cc(=O)[nH]1 | nt | 18 | nt | nt | nt | nt | 24 | i | GFP quench DR=i
OCCCNc1ncnc2c1ncn2[C@H]1CN(Cc2ccc(-c3ccccc3)cc2)C[C@@H](CO)O1 | nt | 19 | nt | nt | nt | nt | 22 | i | GFP quench DR=i
Cn1nc(C(C)(C)C)cc1NC(=O)C1(C)CCN1C(=O)C1(c2ccccc2)CC1 (centres undefined) | nt | i | nt | nt | nt | nt | nt | nt
C[C@H](CO)N1C[C@H](C)[C@@H](CN(C)Cc2ccc(Cl)c(Cl)c2)Oc2c(NC(=O)c3ccncc3)cccc2C1=O | nt | 13 | i | nt | i | i | 8.7 | i
Cc1ccc(C2/C(=C(\O)c3ccc4c(c3)OCCO4)C(=O)C(=O)N2CC2CCCO2)cc1 (centres undefined) | nt | 8.5 | i | i | nt | i | i | i
C=CCNc1ncnc2c1ncn2[C@H]1CN(Cc2ccc(-c3ccccc3)cc2)C[C@@H](CO)O1 | nt | 19 | nt | nt | nt | nt | 17 | i | GFP quench DR=i
CC(Sc1nc2ccccc2s1)C(=O)Nc1nnc(C(C)C)s1 (centres undefined) | i | i | i | i | i | i | nt | nt
Cc1cc(NS(=O)(=O)c2ccc(Nc3nc(-c4sc(C)nc4C)cs3)cc2)no1 | i | nt | nt | i | nt | nt | nt | nt
